Measurements taken from publication PMC9064382 (RSC Advances, 2019).

What was measured:
Assay type in all cases: in vitro ADME
hOATP2B1 = target: T1, hOATP2B1 (Homo sapiens, UniProt O94956)
T1 sequence (O94956 1-709): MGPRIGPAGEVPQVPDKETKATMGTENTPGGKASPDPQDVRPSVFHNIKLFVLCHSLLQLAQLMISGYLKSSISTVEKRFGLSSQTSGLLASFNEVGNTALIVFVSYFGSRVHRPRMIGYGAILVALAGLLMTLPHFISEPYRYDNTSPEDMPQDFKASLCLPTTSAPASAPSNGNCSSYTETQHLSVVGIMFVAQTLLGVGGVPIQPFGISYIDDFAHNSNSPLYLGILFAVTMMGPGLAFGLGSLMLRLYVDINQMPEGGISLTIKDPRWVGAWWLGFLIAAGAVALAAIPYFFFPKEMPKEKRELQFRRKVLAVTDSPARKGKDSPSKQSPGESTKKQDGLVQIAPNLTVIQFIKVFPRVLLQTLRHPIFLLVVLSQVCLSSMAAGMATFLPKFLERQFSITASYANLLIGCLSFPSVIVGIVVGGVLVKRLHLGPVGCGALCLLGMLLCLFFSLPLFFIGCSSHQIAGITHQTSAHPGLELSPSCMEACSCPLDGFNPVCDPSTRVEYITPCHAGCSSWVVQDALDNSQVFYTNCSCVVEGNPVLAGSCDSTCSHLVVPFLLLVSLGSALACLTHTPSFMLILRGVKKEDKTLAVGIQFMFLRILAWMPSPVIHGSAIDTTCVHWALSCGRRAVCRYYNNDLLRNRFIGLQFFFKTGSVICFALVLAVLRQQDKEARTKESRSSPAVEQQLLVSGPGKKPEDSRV
In short: (§1)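 Transfected and mock cells were incubated 2 min at 37 °C with 200 nmol L−1 3H-ES plus test compound. The screen used a single 100 μmol L−1 concentration with reference inhibitors as positive controls, giving an inhibition rate (n = 3, mean ± sd). […] DMSO was <0.2%. Cells were stopped with cold DPBS, rinsed three times, lysed in 0.1 mol L−1 NaOH and counted by scintillation (dpm).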

hOATP1B3 = target: T2, hOATP1B3 (Homo sapiens, UniProt Q9NPD5)
T2 sequence (Q9NPD5 1-702): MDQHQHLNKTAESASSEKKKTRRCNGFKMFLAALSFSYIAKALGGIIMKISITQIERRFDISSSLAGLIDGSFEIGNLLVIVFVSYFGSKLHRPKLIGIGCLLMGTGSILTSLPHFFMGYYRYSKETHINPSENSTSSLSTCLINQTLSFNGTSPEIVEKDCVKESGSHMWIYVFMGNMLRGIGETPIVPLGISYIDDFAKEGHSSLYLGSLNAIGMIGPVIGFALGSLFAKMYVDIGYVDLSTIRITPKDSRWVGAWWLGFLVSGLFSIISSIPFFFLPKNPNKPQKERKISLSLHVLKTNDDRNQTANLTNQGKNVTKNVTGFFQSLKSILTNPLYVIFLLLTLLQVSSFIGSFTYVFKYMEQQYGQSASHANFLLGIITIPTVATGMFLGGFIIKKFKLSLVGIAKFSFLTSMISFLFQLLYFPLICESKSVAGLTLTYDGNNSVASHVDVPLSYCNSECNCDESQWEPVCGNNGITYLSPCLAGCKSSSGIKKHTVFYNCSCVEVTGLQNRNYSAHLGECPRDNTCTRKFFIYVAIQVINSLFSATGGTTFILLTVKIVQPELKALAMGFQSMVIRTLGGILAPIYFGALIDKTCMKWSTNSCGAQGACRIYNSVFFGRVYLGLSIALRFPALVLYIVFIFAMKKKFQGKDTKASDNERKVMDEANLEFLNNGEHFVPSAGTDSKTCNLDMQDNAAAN

hOAT3 = target: T3, hOAT3 (Homo sapiens, UniProt Q8TCC7); assay: Inhibition of 3H-ES uptake in hOAT3-transfected cells by liquorice ingredients; conditions: read-out: IC50 on hOAT3; 3H-ES probe, 2 min
T3 sequence (Q8TCC7 1-542): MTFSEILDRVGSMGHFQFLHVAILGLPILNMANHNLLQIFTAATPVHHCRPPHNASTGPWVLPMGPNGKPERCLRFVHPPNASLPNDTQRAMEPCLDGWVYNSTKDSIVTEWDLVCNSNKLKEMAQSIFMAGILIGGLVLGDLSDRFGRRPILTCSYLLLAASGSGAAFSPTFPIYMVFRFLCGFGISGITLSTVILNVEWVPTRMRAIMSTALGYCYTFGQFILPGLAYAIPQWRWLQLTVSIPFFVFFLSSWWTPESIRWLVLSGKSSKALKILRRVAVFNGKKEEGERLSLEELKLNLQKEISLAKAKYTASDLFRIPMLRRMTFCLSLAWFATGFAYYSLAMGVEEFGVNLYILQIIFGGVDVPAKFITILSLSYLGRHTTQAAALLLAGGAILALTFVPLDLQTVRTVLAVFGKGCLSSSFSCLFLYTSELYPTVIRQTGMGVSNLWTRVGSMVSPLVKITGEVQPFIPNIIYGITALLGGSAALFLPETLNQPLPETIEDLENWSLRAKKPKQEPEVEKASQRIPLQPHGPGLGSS
In short: as §1

hOCT2 = target: T4, hOCT2 (Homo sapiens, UniProt O15244); assay: Inhibition of 14C-TEA uptake in hOCT2-transfected cells by liquorice ingredients; conditions: 5 min
T4 sequence (O15244 1-555): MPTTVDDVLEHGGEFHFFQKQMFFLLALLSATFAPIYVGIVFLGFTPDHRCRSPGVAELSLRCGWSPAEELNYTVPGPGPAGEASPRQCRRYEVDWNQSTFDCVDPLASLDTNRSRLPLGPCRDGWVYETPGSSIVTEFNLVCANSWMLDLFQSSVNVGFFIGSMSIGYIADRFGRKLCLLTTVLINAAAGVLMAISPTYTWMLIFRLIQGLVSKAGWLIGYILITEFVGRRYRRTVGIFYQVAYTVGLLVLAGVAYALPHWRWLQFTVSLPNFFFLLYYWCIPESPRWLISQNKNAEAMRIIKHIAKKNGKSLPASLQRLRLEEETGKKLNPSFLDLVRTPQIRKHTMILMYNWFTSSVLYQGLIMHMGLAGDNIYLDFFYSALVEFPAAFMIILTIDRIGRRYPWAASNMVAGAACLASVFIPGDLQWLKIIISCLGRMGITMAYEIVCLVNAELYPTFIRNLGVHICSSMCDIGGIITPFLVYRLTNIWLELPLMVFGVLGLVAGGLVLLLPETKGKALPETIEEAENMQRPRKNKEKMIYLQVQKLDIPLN

- IC50 (hOATP2B1; read-out: IC50 on hOATP2B1, 3H-ES probe, 2 min): 1090 nM
- inhibition of hOATP2B1 (hOATP2B1; screening at 100 μm): strong inhibitors
- IC50 (hOATP1B3; read-out: IC50 on hOATP1B3, 3H-ES probe, 2 min): 1910 nM
- inhibition of hOATP1B3 (hOATP1B3; screening at 100 μm): strong inhibitors
- IC50 (hOAT3): 3600 nM
- inhibitory rate on hOCT2 (hOCT2; 100 μm, 5 μmol L^−1 14C-TEA): 91.76%
- IC50 (hOCT2; read-out: IC50 on hOCT2, 14C-TEA probe): 6610 nM
Structure (SMILES): C=CC(C)(C)c1cc(/C=C/C(=O)c2ccc(O)cc2)c(OC)cc1O [licochalcone A]
